In ChEMBL document CHEMBL1127399, “4,7 beta-Dimethyl-4-azacholestan-3-one (MK-386) and related 4-azasteroids as selective inhibitors of human type 1 5 alpha-reductase” (J Med Chem, 1994):

What was measured:
[1] = target: T1, 3-oxo-5-alpha-steroid 4-dehydrogenase 2 (Homo sapiens, UniProt P31213); assay: Inhibition of type 2 steroid-5-alpha-reductase
T1 sequence (P31213 whole entry): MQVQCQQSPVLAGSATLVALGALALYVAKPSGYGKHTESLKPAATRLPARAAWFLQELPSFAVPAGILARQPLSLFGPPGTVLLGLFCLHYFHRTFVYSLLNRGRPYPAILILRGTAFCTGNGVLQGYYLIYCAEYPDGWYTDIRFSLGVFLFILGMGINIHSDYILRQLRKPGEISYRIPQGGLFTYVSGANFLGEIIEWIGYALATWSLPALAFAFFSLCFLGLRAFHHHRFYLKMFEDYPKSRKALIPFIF
Method in brief: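 Baculovirus-expressed recombinant human type 2 5α-reductase preincubated 18 h at 4 °C with inhibitor (1–10 000 nM, serially diluted from ethanol) in 40 mM sodium citrate pH 5.5, 500 μM NADPH, 1 mM DTT, 1 mg/mL BSA. Conversion of [7-³H]testosterone to DHT monitored by HPLC. IC50 averaged over at least three determinations.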

[2] = target: T2, 3-oxo-5-alpha-steroid 4-dehydrogenase 1 (Homo sapiens, UniProt P18405); assay: Inhibition of type 1 steroid-5-alpha-reductase
T2 sequence (P18405 whole entry): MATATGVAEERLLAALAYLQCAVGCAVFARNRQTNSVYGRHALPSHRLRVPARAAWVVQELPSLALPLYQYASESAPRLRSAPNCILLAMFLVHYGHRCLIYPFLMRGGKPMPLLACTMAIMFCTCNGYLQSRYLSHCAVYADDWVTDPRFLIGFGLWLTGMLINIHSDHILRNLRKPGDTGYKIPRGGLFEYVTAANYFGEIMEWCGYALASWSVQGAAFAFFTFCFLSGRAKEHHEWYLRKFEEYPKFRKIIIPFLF
Method in brief: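 Baculovirus-expressed recombinant human type 1 5α-reductase preincubated 18 h at 4 °C with inhibitor (0.1–1000 nM, serial dilutions from ethanol) in 40 mM sodium phosphate pH 7.0, 500 μM NADPH, 1 mM DTT, 1 mg/mL BSA. Reaction started with [7-³H]testosterone (final 0.3 μM) plus NADPH, 90 min at 37 °C; T and DHT separated by HPLC. IC50, mean of ≥3 determinations.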

SMILES | IC50 [1] | IC50 [2]
CC(C)CCCC(C)C1CCC2C3C(CC[C@]12C)[C@@]1(C)C=CC(=O)NC1C[C@@H]3C (stereo not given in full) | 298 nM | 1.6 nM
CN1C(=O)CC[C@@H]2c3ccc(Cl)cc3CC[C@H]21 [BEXLOSTERIDE] | 1750 nM | 8.6 nM
CC(C)CCCC(C)C1CCC2C3C(CC[C@]12C)[C@@]1(C)CCC(=O)NC1C[C@@H]3c1ccccc1 (stereo not given in full) | 443 nM | > 1000 nM
CC(C)CCCC(C)C1CCC2C3C(CC[C@]12C)[C@@]1(C)C=CC(=O)N(C)C1C[C@@H]3C (stereo not given in full) | 125 nM | 2 nM
C[C@]12CCC3C(CNC4=CC(=O)CC[C@@]43C)C1CCC2C(=O)NC(c1ccccc1)c1ccccc1 (stereo not given in full) | < 0.1 nM | 186 nM
CCC[C@H]1C=C2NC(=O)CC[C@]2(C)C2CC[C@]3(C)C(C(C)CCCC(C)C)CCC3C21 (stereo not given in full) | 713 nM | 58 nM
CC[C@H]1C=C2NC(=O)CC[C@]2(C)C2CC[C@]3(C)C(C(C)CCCC(C)C)CCC3C21 (stereo not given in full) | 1050 nM | 8.6 nM
CC(C)(C)NC(=O)[C@H]1CC[C@H]2[C@@H]3CC[C@H]4NC(=O)C=C[C@]4(C)[C@H]3CC[C@]12C [FINASTERIDE] | < 0.1 nM | 52 nM
CC(C)CCCC(C)C1CCC2C3C(CC[C@]12C)[C@@]1(C)CCC(=O)N(C)C1=C[C@@H]3C (stereo not given in full) | 147 nM | 0.6 nM
CCC[C@H]1CC2NC(=O)CC[C@]2(C)C2CC[C@]3(C)C(C(C)CCCC(C)C)CCC3C21 (stereo not given in full) | 1100 nM | 9.5 nM
CC[C@H]1CC2NC(=O)CC[C@]2(C)C2CC[C@]3(C)C(C(C)CCCC(C)C)CCC3C21 (stereo not given in full) | 280 nM | 2.7 nM
CC(C)CCCC(C)C1CCC2C3C(CC[C@]12C)[C@@]1(C)CCC(=O)NC1=C[C@@H]3C (stereo not given in full) | 859 nM | 2.5 nM
CC(C)CCCC(C)C1CCC2C3CC=C4NC(=O)CC[C@]4(C)C3CC[C@]12C (stereo not given in full) |  | 19.1 nM
CC(C)CCCC(C)C1CCC2C3C(CC[C@]12C)[C@@]1(C)CCC(=O)NC1=C[C@@H]3c1ccccc1 (stereo not given in full) | 1340 nM | > 1000 nM
CCC[C@H]1C=C2N(C)C(=O)CC[C@]2(C)C2CC[C@]3(C)C(C(C)CCCC(C)C)CCC3C21 (stereo not given in full) | 5.4 nM | 8.4 nM
CC(C)CCCC(C)C1CCC2C3C(CC[C@]12C)[C@@]1(C)CCC(=O)NC1C[C@@H]3C (stereo not given in full) | 280 nM | 2.6 nM
CC(C)CCCC(C)C1CCC2C3CCC4NC(=O)C=C[C@]4(C)C3CC[C@]12C (stereo not given in full) |  | 5 nM
CC[C@H]1C=C2N(C)C(=O)CC[C@]2(C)C2CC[C@]3(C)C(C(C)CCCC(C)C)CCC3C21 (stereo not given in full) | 2120 nM | 9.5 nM
CC(C)(C)NC(=O)[C@H]1CC[C@H]2[C@@H]3CC=C4C=C(C(=O)O)CC[C@]4(C)[C@H]3CC[C@]12C [EPRISTERIDE] | 0.6 nM | > 1000 nM
CC(C)CCCC(C)C1CCC2C3C(CC[C@]12C)[C@@]1(C)CCC(=O)N(C)C1=C[C@@H]3c1ccccc1 (stereo not given in full) | 2170 nM | > 1000 nM

Next, values leading:

IC50 [1] | IC50 [2] | SMILES
154 nM | 0.9 nM | CC(C)CCCC(C)[C@H]1CCC2C3C(CC[C@@]21C)[C@@]1(C)CCC(=O)N(C)C1C[C@@H]3C (stereo not given in full)
218 nM | 1.7 nM | CC(C)CCCC(C)C1CCC2C3CCC4N(C)C(=O)CC[C@]4(C)C3CC[C@]12C (stereo not given in full)
218 nM | 2.6 nM | CC(C)CCCC(C)C1CCC2C3CCC4NC(=O)CC[C@]4(C)C3CC[C@]12C (stereo not given in full)
1390 nM | 3.3 nM | CCN1C(=O)CC[C@]2(C)C3CC[C@]4(C)C(C(C)CCCC(C)C)CCC4C3[C@@H](C)CC12 (stereo not given in full)
 | 4.3 nM | CC(C)CCCC(C)C1CCC2C3CC=C4N(C)C(=O)CC[C@]4(C)C3CC[C@]12C (stereo not given in full)
580 nM | 20 nM | CCC[C@H]1CC2N(C)C(=O)CC[C@]2(C)C2CC[C@]3(C)C(C(C)CCCC(C)C)CCC3C21 (stereo not given in full)
330 nM | 5.7 nM | CC[C@H]1CC2N(C)C(=O)CC[C@]2(C)C2CC[C@]3(C)C(C(C)CCCC(C)C)CCC3C21 (stereo not given in full)
1300 nM | 42 nM | C=CCN1C(=O)CC[C@]2(C)C3CC[C@]4(C)C(C(C)CCCC(C)C)CCC4C3[C@@H](C)CC12 (stereo not given in full)
428 nM | 134 nM | CC(C)CCCC(C)C1CCC2C3C(CC[C@]12C)[C@@]1(C)CCC(=O)N(C)C1C[C@@H]3c1ccccc1 (stereo not given in full)
